B1: tRNA (parent)
chain: GUUCCGUUGGCGUAAUGGUAACGCGUCUCCCUCCUAAGGAGAAGACUGCGGGUUCGAGUCCCGUACGGAACG

Variants of: B1
Test: yeast fitness, log relative to wild type (ln ratio); higher = fitter; tRNA-Arg(CCU), competitive growth, 37 C, 1 M NaCl
Procedure, shortened: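 For each genotype, fitness is defined as the natural log of its generation number over the wild type's. The tRNA-Arg(CCU) variant library was on a HIS3 centromeric plasmid in BY4742 with the chromosomal gene removed, and pools were first grown 4 generations in SC-HIS at 30 °C and then ~6.5 generations (~26.5 h) in SC-HIS 1M NaCl at 37 °C. Generations were calculated from OD-scaled log2 output/input frequency, weighted by inverse variance across replicates, using counts from 125 bp paired-end Illumina sequencing.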

| Variant | yeast fitness (ln) |
| --- | --- |
| G6A C27U A43C C46U C66U A70U C71U | -0.435 |
| U2G G6U A43C C46U C66U | -0.191 |
| U2C G6U C66A A70U C71U | -0.105 |
| G1A U2G G6A C66U A70U C71U | -0.0116 |
| G1A G6A C27U A43C C66A A69G A70G C71U | -0.299 |
| U2G A70G C71U | -0.268 |
| U2C G6U C66A C71U | -0.294 |
| G1A C27U C46U A69G C71U | -0.047 |
| U2C G6U C27U C46U C66A A69G A70U | -0.114 |
| U2C G6U C27U C46U C66A A69G A70G | -0.035 |
| G1A G6U A43C C46U C66U C71U | -0.275 |
| G1A G6U C27U C66U | -0.29 |
| G1A U2C G6A A43C C46U A69G A70U | -0.0463 |
| U2G C46U C66U A70U | -0.00424 |
| U2G G6U A43C C46U C66U A69G C71U | -0.487 |
| U2C G6U A43C C66U A69G C71U | -0.454 |
| G6A C46U C66A A69G A70G | -0.148 |
| G1A U2G C46U C66A A70U C71U | -0.152 |
| G1A U2C G6U C27U C46U C66U A70U C71U | -0.284 |
| G1A A43C C46U A70G C71U | -0.032 |
| U2G G6U C27U A70G | -0.211 |
| G1A G6A A43C A69G A70U | -0.224 |
| C27U A43C A69G C71U | -0.44 |
| G1A U2C G6A C46U C66U A70G C71U | 0.0112 |

| Variant | yeast fitness (ln) |
| --- | --- |
| U2G A43C C46U C66U A70U | -0.101 |
| G1A U2C G6A A70U C71U | -0.126 |
| G1A G6A A43C C46U C66A A70U C71U | -0.171 |
| G1A G6A A43C A70G C71U | -0.27 |
| U2C C27U A43C C46U A69G | -0.0409 |
| G1A U2C G6U C27U A43C C46U C66U A69G A70G | -0.279 |
| G1A A43C C46U C66A A70U C71U | -0.189 |
| U2G C66A A69G A70G C71U | -0.152 |
| U2G C27U | -0.0566 |
| G1A G6A C27U C46U C66A A70U C71U | -0.228 |
| G1A U2G G6U A43C A69G C71U | -0.537 |
| U2C G6A A43C C46U C66U A69G A70G C71U | -0.0188 |
| U2C A70U C71U | -0.0765 |
| U2C G6U C27U C46U | -0.0552 |
| G1A U2C G6U C66A A69G A70G C71U | -0.0278 |
| U2G G6U C46U A70U C71U | -0.461 |
| U2G G6A A69G A70U C71U | -0.264 |
| G1A U2G C71U | -0.218 |
| G1A U2G G6U A43C C46U C66U C71U | -0.371 |
| G1A U2G G6U C27U C46U C66A A69G A70G C71U | -0.417 |
| G6U C27U A43C C46U C66U A69G A70U C71U | -0.535 |
| U2C C27U C66A A70U C71U | -0.222 |
| U2C C46U C66A A70U C71U | -0.0668 |
| G6A C46U C66U A69G A70U C71U | -0.35 |

| Variant | yeast fitness (ln) |
| --- | --- |
| G1A G6U A69G A70U | -0.131 |
| U2G G6A A43C C46U A70U | -0.261 |
| G1A U2G C27U A43C C46U A69G C71U | -0.239 |
| C27U A43C C46U C66U A69G | -0.204 |
| G1A G6U C27U C66A C71U | -0.0761 |
| G1A G6A C27U A69G A70G C71U | -0.344 |
| G1A U2C G6U A43C C46U C66A C71U | -0.3 |
| G1A C27U A43C C46U C66U A69G C71U | -0.361 |
| G1A U2G G6U A43C C66A A70G C71U | -0.301 |
| U2G G6A C27U C46U C71U | -0.128 |
| G1A U2G A43C C66A A70G | -0.241 |
| G1A U2C C27U A43C A69G A70G | -0.275 |
| G1A U2G G6U C27U A43C C46U A70U C71U | -0.339 |
| G6U C46U C66U A69G C71U | -0.594 |
| U2G G6U C27U A43C C46U C66U A69G | -0.317 |
| G1A U2G G6A C46U C66A A70G C71U | -0.185 |
| G1A U2G C46U C66A A70G | -0.152 |
| U2G G6U A43C C66U A69G A70G | -0.323 |
| G1A G6U C27U A43C A70U | -0.331 |
| U2C G6A C27U C66U C71U | -0.161 |
| G6A C27U A43C C66U A70G C71U | -0.302 |
| G1A U2C G6A C46U A70U | -0.0702 |
| G1A U2C G6A C46U A70G | -0.179 |
| G1A U2G A43C C46U A69G A70G | -0.141 |

| Variant | yeast fitness (ln) |
| --- | --- |
| U2C G6U A43C A69G A70G C71U | -0.13 |
| G1A U2G A69G C71U | -0.135 |
| U2C C27U A43C C46U A70U C71U | -0.0649 |
| U2C C27U C66U | -0.0757 |
| G1A U2C C46U C66U A69G A70G C71U | -0.0168 |
| U2G G6A A43C C46U C66A A70G | -0.169 |
| U2G G6U C27U C46U C66U A69G | -0.258 |
| G6U C27U A43C C46U A69G | -0.268 |
| G1A U2G G6U A43C C71U | -0.307 |
| G1A U2C G6A A43C C46U A69G A70G C71U | -0.119 |
| U2C C27U A43C C46U A70G | -0.0098 |
| G6U C27U A43C A69G A70U | -0.391 |
| U2C G6A A43C | -0.0449 |
| G1A U2G C27U A43C C46U C66U A69G A70U | -0.462 |
| U2C G6U A70U C71U | -0.102 |
| U2G G6U C27U C46U C66U A69G A70U | -0.238 |
| U2G G6A A43C C66A A69G A70G C71U | -0.154 |
| C66U C71U | -0.173 |
| G6U C27U C66U A70U | -0.261 |
| U2C G6A C27U C46U A70U | -0.0585 |
| G1A U2C G6A C27U A43C C46U A69G A70G | -0.225 |
| G6A C46U A69G A70U | -0.176 |
| G6U A43C C66A A69G | -0.0712 |
| G1A G6U A43C C46U C66U A69G C71U | -0.43 |

| Variant | yeast fitness (ln) |
| --- | --- |
| U2C C27U A43C C46U C66A A69G A70U | -0.263 |
| G1A C27U A43C A70G | -0.173 |
| G6U C27U C66U A69G A70G C71U | -0.355 |
| G1A U2G G6U C46U C66U C71U | -0.257 |
| G1A U2C G6A C66U | -0.121 |
| U2G G6U C46U A70G C71U | -0.165 |
| G1A U2G G6U A70G C71U | -0.256 |
| G6U C27U C46U C66A A70G | -0.04 |
| G1A U2G G6U C27U A43C C66A | -0.171 |
| G1A G6U C27U C46U C66A A70G C71U | -0.23 |
| U2C G6A C27U A43C C46U A70G C71U | -0.0979 |
| U2G G6U C27U C66A A70G C71U | -0.239 |
| U2C G6U A43C C46U A70U | -0.061 |
| G1A U2G G6U C66A A69G A70U | -0.293 |
| G1A U2C C46U C66U A69G A70U | -0.152 |
| U2G C66A A70G | -0.0918 |
| G1A U2C C27U A43C C46U C66U A70U | -0.0712 |
| G1A U2G C46U A69G | -0.13 |
| G1A G6A C46U C66U A69G A70G | -0.136 |
| G1A G6U C27U A43C C46U C66U A69G A70G | -0.353 |
| A43C C46U A69G A70U C71U | -0.273 |
| U2G C46U C66A A70U C71U | -0.0966 |
| G1A U2C G6U C46U C66U A70G | -0.265 |
| U2G C27U C46U C66U C71U | -0.214 |

| Variant | yeast fitness (ln) |
| --- | --- |
| C27U C46U C66U A69G A70G C71U | -0.166 |
| G1A G6A A43C C46U C66U A70U C71U | -0.331 |
| G1A A43C C46U A69G A70U | -0.0688 |
| G1A U2C G6U A69G A70U C71U | -0.277 |
| U2G A43C C46U C66A A69G A70U | -0.0871 |
| U2G G6U C27U A43C C66U A69G A70G C71U | -0.51 |
| G1A U2G C27U C46U C66U A69G A70U C71U | -0.429 |
| G6U C27U A69G A70U C71U | -0.513 |
| G6A A43C A70G | -0.223 |
| G1A U2C G6U C27U A43C C46U A69G A70G | -0.297 |
| U2C G6U C27U A43C C46U C66U A70G C71U | -0.225 |
| G1A U2G G6U C27U A69G C71U | -0.274 |
| U2C A43C C66A A70G C71U | -0.11 |
| C27U A70G C71U | -0.38 |
| U2G C66A A69G C71U | -0.145 |
| U2C C46U A69G C71U | -0.131 |
| G1A U2C C27U C46U A69G A70U C71U | -0.359 |
| G1A C66U A69G A70G C71U | -0.217 |
| G1A U2C G6U C27U A70G | -0.186 |
| G1A U2C C27U A43C C46U A69G A70U | -0.0492 |
| U2G A43C C46U C66A A69G A70G C71U | -0.21 |
| G1A G6U C27U C66U A70G | -0.391 |
| G6U C66A A69G A70G C71U | -0.402 |
| G1A G6U A43C C46U C66U A69G A70U C71U | -0.429 |

| Variant | yeast fitness (ln) |
| --- | --- |
| U2G A43C C46U C66A A70U C71U | -0.193 |
| U2C C27U A43C C66U A70G | -0.232 |
| G1A U2G A43C C46U C66A A69G A70U | -0.252 |
| G1A G6U C27U A43C C46U | -0.258 |
| U2C G6A C46U C66U A70U | -0.0206 |
| G1A U2G G6U C27U A69G A70U | -0.362 |
| G6A A69G A70U C71U | -0.315 |
| G1A U2G A70U | -0.124 |
| U2C C27U A69G | -0.23 |
| G1A U2G G6A C66U A69G A70G C71U | -0.366 |
| G1A U2G G6U C27U A43C C46U C66U A69G A70U C71U | -0.434 |
| U2G G6A C27U C66U A69G C71U | -0.409 |
| G1A G6U A43C C46U C66A A70G C71U | -0.237 |
| U2G G6A C27U A43C C46U C66U A70U C71U | -0.598 |
| G1A U2G G6A C27U A43C C66A A70U | -0.249 |
| U2G G6A C27U A43C C66U A69G A70U | -0.326 |
| U2G C27U A43C C66A A70U | -0.0548 |
| U2G G6A A69G A70U | -0.265 |
| U2C G6A C27U C66A A70U | -0.0448 |
| U2G G6A A43C C66U A69G A70U C71U | -0.407 |
| U2G G6U C27U A43C C46U A69G A70G | -0.242 |
| U2G C27U A43C C46U A69G A70U | -0.0275 |
| G6U C27U A43C C71U | -0.281 |

Source: the RNAGym collection of RNA variant scans (doi:10.1038/s41586-018-0170-7)
